What is called viability is a read-out of living cells in per cent, often relative to untreated cells. A word on the inhibition: it is the relative decrease from the control value, in per cent.

The values that follow come from PubChem BioAssay.

Assay [1] can be described thus: OD615 S. cerevisiae growth inhibition, permissive medium, pilot counter-assay, permissive growth control for S. cerevisiae lifespan shortening project (AID 705;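 active = growth inhibition above 25% in both replicates, a cutoff set 3 SD above the mean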). As to conditions: OD615, 24 h, at 10 µM, active compounds read high. The method, boiled down: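 Material: engineered DeaD yeast; Compound: one dose 10 µM, DMSO 0.25% final; Detection: absorbance (optical density) at 615 nm; Buffer or medium: permissive raffinose/galactose medium; Timing: 24 h exposure, 30 °C.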

The nature of assay [2]: Restrictive medium S. cerevisiae growth inhibition, OD615, pilot screen of yeast lifespan reduction project, restrictive growth control (AID 706;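 active = growth inhibition above a set limit, 3 SD over mean compound inhibition, in both replicates, cut at about 43% in these data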;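 also: modified DeaD lifespan yeast strain shifted to restrictive glucose medium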). The following applies: OD615, 48 h, at 10 µM, active compounds read high. The method, boiled down: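 Buffer or medium: restrictive glucose medium (CSMM-D); test system: modified S. cerevisiae; doses: single dose of 10 µM compound final, 0.25% DMSO; schedule: 48 h compound exposure at 30 °C; detection: absorbance (optical density) measured at 615 nm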

Assay [3] in a line: viability gain of MRP-1-high H69AR cells under doxorubicin, pilot screen, MRP-1 activator project, CellTiter-Glo, duplicate (AID 807;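 active = viability increase at or above a cutoff of the median across tested compounds plus 3 SD, cut at about 8.5% in these data, passing the limit was not always enough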;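 also: compound pretreatment 18-22 h then 72 h combined with doxorubicin; 0% = doxorubicin alone and 100% = vehicle without doxorubicin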). The following applies: H69AR viability with doxorubicin, CellTiter-Glo luminescence; at 10 µM; active compounds read high. Background: ATP-based viability assays read luminescence as a measure of living cells.
The nature of assay [4]: growth suppression of beta-catenin knockout HCT116, pilot screen, human colon tumor cells (AID 823).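 Also: 0% = wells killed by 20 µM Hyamine and 100% = untreated DMSO cell wells.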 As to conditions: CellTiter-Glo, 60 h, at 10 µM, active compounds read low.
Assay [5] is described as follows: growth suppression of PTEN-deleted HCT116, pilot screen, cell-based, HCT116 clonal line, CellTiter-Glo (AID 824;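 active = viability at or below 27.92% in each of two runs, the all-compound median minus 4 SD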;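 also: 0% = 20 µM Hyamine control and 100% = vehicle cell control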). As to conditions: 60 h, at 10 µM, active compounds read low.
Assay [6] can be described thus: inhibitors of the yeast RAM network, pilot screen, dse1pr::URA3 reporter, 5-FOA selection (AID 869;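 active = inhibition over a set limit, the all-compound mean plus 3 SD, in both replicate runs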;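 also: 0% = DMSO wells with no growth and 100% = 10 µM 1-NA-PP1 with full growth; RAM network block rescues cells from 5-FOA so hits raise OD615 growth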). As to conditions: S. cerevisiae dse1pr::URA3 5-FOA growth, OD615, 2 d; at 10 µM; active compounds read high; strain carries analog-sensitive mutant Cbk1 kinase.
Assay [7] in a line: RAM signaling pathway blockade in yeast – S. cerevisiae, Pdr1DBD-CYC8 efflux-inhibited sensitized strain, primary screen (AID 1298;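 active = RAM network inhibition above 8.4% in each of two replicates, 3 SD over the compound average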;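 also: 0% = DMSO untreated cells without growth and 100% = 10 µM 1-NA-PP1 full growth; higher means more yeast growth rescued from 5-FOA killing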). As to conditions: S. cerevisiae cbk1-as DSE1-URA3 strain, 5-FOA growth OD615, 2 d; at 50 µM; active compounds read high.

Unmarked numbers belong to inactive results. Inconclusive results are not listed. Activity calls are given as the source filed them.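 The calls were made as follows, unless noted: active = cell viability at or below a set limit in both duplicate runs, the limit being the all-compound median minus 4 SD (cut at about 23% in these data, passing the limit was not always enough); inconclusive = no clear call, values can overlap the other calls; inactive = the rest.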

In the case of `CC(C)CCNC(=O)C1C2C=CC3(CN(Cc4ccccc4Cl)C(=O)C13)O2` (stereo unspecified), the growth inhibition was -8.87% in assay [1] and -13.5% in assay [2]. The viability increase in assay [3] was -3.35%. Further, the results for the viability in assay [4] and in assay [5] were 103% and 98.3%, respectively. Moreover, the inhibition in assay [6] was 0.82%. For the same compound, the RAM network inhibition in assay [7] is 8.03%.

Take `Cc1nc(Nc2nc3ccccc3o2)nc2c1CCC2`: the growth inhibition in assay [1] was 9.76%; in assay [2] it was 16.7%. Besides, the viability increase in assay [3] is -1.82%. The viability was 77.7% in assay [4] and 76% in assay [5]. In assay [6], the inhibition was 0.225%. For the same compound, the RAM network inhibition in assay [7] is -0.26%.

Take `CCOc1cc(/C=N/n2cnnc2)ccc1OCC(=O)Nc1ccccc1OC`: the growth inhibition was 0.995% in assay [1] and 0.62% in assay [2]. The viability increase in assay [3] was -1.37%. The viability in assay [4] is 101%; in assay [5], 95.7%. Moreover, the inhibition in assay [6] is 1.91%. Also, the RAM network inhibition in assay [7] is 2.52%.

Regarding `CCCCn1c(NC(=O)c2ccccc2)nc2ccccc21`, the values for the growth inhibition in assay [1] and in assay [2] were 8.39% and -7.56%, respectively. Further, the viability increase in assay [3] is -3.95%. The viability was 22.1% (active) in assay [4] and 18.3% (active) in assay [5]. Further, in assay [6], the inhibition was -0.145%. Further, the RAM network inhibition in assay [7] is 3.88%.

With `CC(C)C(=O)Nc1ccc2c(c1)C(=O)N(CCC(=O)O)C2=O`, the growth inhibition in assay [1] was -4.82%; in assay [2] it was -16.1%. The viability increase in assay [3] was 0.2%. The values for the viability in assay [4] and in assay [5] were 106% and 100%, respectively. The inhibition in assay [6] is 2.14%. Also, the RAM network inhibition in assay [7] is -0.51%.

`Nc1nc2n(n1)C(c1ccco1)CC(c1ccc(F)cc1)N2` (stereo unspecified): the values for the growth inhibition in assay [1] and in assay [2] were -0.245% and 11.6%, respectively. The viability increase in assay [3] is 1.69%. Also, the viability in assay [4] was 98.4%; in assay [5], 101%. Besides, the inhibition in assay [6] is 0.45%. The RAM network inhibition in assay [7] was 4.49%.

Regarding `CCOC(=O)c1cn[nH]c1N`, the growth inhibition in assay [1] is -3.76%; in assay [2], 10.1%. Moreover, the viability increase in assay [3] is 0%. The viability was 101% in assay [4] and 102% in assay [5]. The inhibition in assay [6] was -0.235%. The RAM network inhibition in assay [7] is 0.61%.

Regarding `CCOc1ccccc1CNC(=O)c1cc2occc2n1C`, the growth inhibition in assay [1] was 1.53%; in assay [2], 5.16%. In addition, the viability increase in assay [3] is 1.21%. Further, the viability in assay [4] was 95.2%; in assay [5], 87.4%. Also, the inhibition in assay [6] was 1.74%. In addition, in assay [7], the RAM network inhibition was 3.98%.

As to `COc1cc2c(cc1OC)C1=C(C#N)CC/C(=N\S(=O)(=O)c3ccccc3)N1CC2`, the growth inhibition in assay [1] is -11.1%; in assay [2], -3.91%. Further, the viability increase in assay [3] is -4.28%. Also, the viability in assay [4] is 97.8%; in assay [5], 87.8%. The inhibition in assay [6] is 1.25%. Besides, the RAM network inhibition in assay [7] is 2.61%.

As for `COc1cccc(-c2nnc3n2N=C(C(C)(C)C)CS3)c1`, the growth inhibition in assay [1] is -5.97%; in assay [2], -16.3%. In addition, the viability increase in assay [3] is -4.18%. Moreover, the viability in assay [4] is 5.81% (active); in assay [5], 5.52% (active). For the same compound, the inhibition in assay [6] was 0.79%. The RAM network inhibition in assay [7] was 2.49%.

For the compound `COc1cccc(C(c2sc3ncnn3c2O)N2CC(C)OC(C)C2)c1` (stereo unspecified), the figures for the growth inhibition in assay [1] and in assay [2] were 4.48% and -2.31%, respectively. Also, the viability increase in assay [3] was 2.62%. In addition, the values for the viability in assay [4] and in assay [5] were 99.1% and 95.7%, respectively. For the same compound, the inhibition in assay [6] is 1.34%. Besides, the RAM network inhibition in assay [7] is 2.05%.

With `O=C1CCCC2=C1C1(O)C(=O)c3ccccc3C1(O)O2` (stereo unspecified), the growth inhibition in assay [1] was -7.89%; in assay [2] it was -16%. Besides, in assay [3], the viability increase is -4.62%. Besides, the viability in assay [4] was 89.4%; in assay [5], 88.7%. Besides, the inhibition in assay [6] was 1.28%. In addition, the RAM network inhibition in assay [7] is 1.91%.

For `Cn1c(=O)cc(N2CCc3ccccc32)[nH]c1=O`, the growth inhibition in assay [1] is -11.7%; in assay [2] it was 2.4%. In assay [3], the viability increase is 0.37%. Besides, the figures for the viability in assay [4] and in assay [5] were 90.8% and 98.1%, respectively. In addition, the inhibition in assay [6] was 1.23%. Moreover, the RAM network inhibition in assay [7] is -1.11%.

As for `O=C(CN1C(=O)C2C3C=CC(C3)C2C1=O)Nc1ccc2nccnc2c1` (stereo unspecified), the growth inhibition in assay [1] was 7.15%; in assay [2] it was -1.04%. Besides, the viability increase in assay [3] was -1.76%. In addition, the viability in assay [4] is 105%; in assay [5], 95.2%. Moreover, the inhibition in assay [6] is 2.29%. In assay [7], the RAM network inhibition was 0.31%.

As for `COCCn1c(CN(C)Cc2ccccc2)nc2c1c(=O)n(C)c(=O)n2C`, the growth inhibition in assay [1] is -5.71%; in assay [2] it was 8.7%. Besides, the viability increase in assay [3] was 0.55%. The viability in assay [4] is 87.8%; in assay [5], 91.5%. Besides, in assay [6], the inhibition is 3.04%. Moreover, the RAM network inhibition in assay [7] was 1.53%.

Consider `CC(NC(=O)COc1ccccc1)C(c1ccccc1)N1CCN(C)CC1` (stereo unspecified), for which the growth inhibition in assay [1] is -4.2%; in assay [2] it was -7.49%. Further, the viability increase in assay [3] was -3.94%. Moreover, the results for the viability in assay [4] and in assay [5] were 97% and 96.8%, respectively. Moreover, in assay [6], the inhibition was 1.02%. Also, the RAM network inhibition in assay [7] was 4.65%.

As to `NCCCC(=O)N1c2ccccc2Sc2ccccc21`, the growth inhibition in assay [1] is -16%; in assay [2] it was 3.53%. Also, the viability increase in assay [3] was -2.97%. For the same compound, the viability was 73.2% in assay [4] and 73.9% in assay [5]. In assay [6], the inhibition was 2.5%. Further, in assay [7], the RAM network inhibition is 0.52%.

Take `CC1=C(C(=O)OC2CCCCCCC2)C(c2ccc(O)cc2)NC(=O)N1` (stereo unspecified): the growth inhibition is -3.17% in assay [1] and 4.04% in assay [2]. The viability increase in assay [3] was -0.32%. Further, the viability in assay [4] is 73.8%; in assay [5] it was 72%. For the same compound, in assay [6], the inhibition is 1.85%. Also, in assay [7], the RAM network inhibition is 3.65%.
